Source: PubChem BioAssay
A selection: hits, their analogues and other compounds. The true share with any hit is near 3.8%.
HSF1 inh: HSF1 inhibitors in luciferase reporter cells, primary screen, cell-based, NIH3T3, luminescence | 0.77% of 300,000 active | AID 2098, 2009 | NIH3T3-HGL HSE-luciferase, MG132-induced, luminescence 8 h; hits give low values | activity change, negative = inhibition, % at 7.5 µM (by protocol);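 active = more than half of replicate wells show activity change below -50%, luminescence cut by over half; inconclusive = some wells, but at most half, below -50%; inactive = no replicate well below -50%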;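 also: luciferase reports HSF-1 transcriptional activity via heat shock element; 0% = median of DMSO wells and -100% = zero luminescence signal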
Lipid droplet: inhibitors of hepatocyte lipid droplet formation, primary screen, imaging, high-throughput imaging, BODIPY stain | inhibition, % at 6.5 µM | AID 1656, 2009 | 0.4% of 240,000 active | AML12 mouse hepatocytes, oleate lipid droplets;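 active = lipid droplet intensity inhibited by at least 50%, with more than 500 cells counted; inconclusive = wells with under 300 cells, treated as cytotoxic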
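Assay system: AML12 hepatocytes (mouse); Probe or stimulus: oleic acid at 100 µM to induce lipid droplet formation; Dosing: compound at 6.5 µM only; Schedule: compound with oleate, overnight; Detection: fluorescence imaging, 20x objective, two fields per well; Measure: % inhibition of lipid droplet signal.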
HSP90 inh: HSP90 inhibitors, primary screen, cell lysate, luminescence | Rabbit reticulocyte lysate, luciferase refolding luminescence, 3 h | 0.91% of 290,000 active | inhibition, % at 5.6 µM | Heat shock protein HSP 90 (rabbit reticulocyte lysate; luciferase refolding);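 active = inhibition above the screen-wide mean plus 3 SD, computed separately per campaign, cut at about 16% in these data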;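 also: 0% = DMSO wells and 100% = 60 µM geldanamycin wells; inhibitors lower the luminescence because luciferase stays unfolded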
HSF1 activator: HSF-1 activators, primary screen, NIH3T3-HGL cells, MG132 stress, luminescence, single point | NIH3T3-HGL HSF-1 luciferase reporter, 8 h; 100% = twice DMSO control signal | activation, % at 9 µM | 1.7% of 300,000 active | AID 504408, 2011;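 active = mean replicate activation of at least 50% with a set share of replicates each reaching 50%; inconclusive = only one of those two conditions met; inactive = mean below 50% and too few replicates reaching it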;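 also: 0% = median of the neutral control wells and 100% = twice that signal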
HCV NS3 hel inh: inhibitors of HCV NS3 helicase, primary screen, biochemical, Cy5 molecular beacon fluorescence | 0.56% of 290,000 active | inhibition, % at 10.9 µM | NS3 helicase DNA unwinding | AID 1800, 2009;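 active = inhibition above the mean of all tested compounds plus 3 SD, set per campaign, cut at about 35% in these data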;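 also: 0% = DMSO wells and 100% = thioflavine S control wells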
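assay system = NS3 helicase fragment of HCV | buffer or medium = MOPS pH 6.5, MgCl2, DTT, Tween20, BSA | timing = 60 min unwinding reaction at 25 °C after ATP addition | signal = Cy5 beacon fluorescence read at start and 1 h | read-out basis = % inhibition of unwinding | control set = low DMSO, high thioflavine S at 110 µM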
HSP90 inh confirm: HSP90 inhibitors, confirmation, cell lysate, luminescence; 64% of 2,300 active; shares compounds with HSP90 inh; AID 1846, 2009; rabbit reticulocyte lysate, luciferase refolding luminescence, 3 h; inhibition, % at 5.9 µM; in the data active = inhibition above about 18%;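 also: 0% = vehicle wells and 100% = reference inhibitor wells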
luciferase ctr: firefly luciferase inhibitors, HSP90 counter-screen, confirmation, artefact control for HSP90 inhibitor project, biochemical, luminescence, triplicate; shares compounds with HSP90 inh; purified native firefly luciferase; inhibition, % at 5.9 µM; 48% of 2,300 active; AID 1847, 2009;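 active = inhibition above the mean inhibition of all tested sample wells plus 3 SD, cut at about 10% in these data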;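 also: 0% = DMSO with luciferase and 100% = wells lacking luciferase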
Target sequence (P08659 whole entry, looked up): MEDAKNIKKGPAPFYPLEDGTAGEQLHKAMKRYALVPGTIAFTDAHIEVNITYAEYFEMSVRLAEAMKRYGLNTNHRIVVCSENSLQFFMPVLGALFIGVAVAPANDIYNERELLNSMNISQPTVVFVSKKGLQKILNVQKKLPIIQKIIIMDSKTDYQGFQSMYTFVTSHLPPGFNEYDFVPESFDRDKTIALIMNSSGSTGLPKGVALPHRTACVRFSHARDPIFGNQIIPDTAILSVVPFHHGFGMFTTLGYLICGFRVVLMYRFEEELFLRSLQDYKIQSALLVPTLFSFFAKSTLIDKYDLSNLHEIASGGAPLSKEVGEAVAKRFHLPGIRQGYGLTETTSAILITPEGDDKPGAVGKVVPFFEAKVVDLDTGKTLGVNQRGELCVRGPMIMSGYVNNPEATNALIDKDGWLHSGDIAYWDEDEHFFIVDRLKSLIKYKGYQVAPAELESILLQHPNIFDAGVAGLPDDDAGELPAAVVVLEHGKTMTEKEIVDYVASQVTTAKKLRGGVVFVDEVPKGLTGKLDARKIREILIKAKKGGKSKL
An asterisk follows results filed as active; ? = inconclusive; . = no result given.

SMILES | HSF1 inh | Lipid droplet | HSP90 inh | HSF1 activator | HCV NS3 hel inh | HSP90 inh confirm | luciferase ctr
O=C(NCc1ccccc1)c1cccc(COc2ccc3c(c2)CCC3)c1 | -35.2 | 22.1 | 35.9* | -35.3 | -6.6 | 45.2* | 44.8*
COCCNC(=O)C(=O)NCCN1CCNCC1 | 2.3 | 1.8 | 34.1* | -8.2 | -3.0 | -1.7 | -7.7
COC(=O)c1cn(Cc2cc(OC)ccc2OC)cc(F)c1=O | -10.1 | . | 6.4 | -0.9 | 1.1 | . | .
Cc1cccc([C@@H]2[C@@H]3C(=O)N(Cc4ccccc4)C(=O)[C@@H]3[C@]3(Cc4ccccc4)C(=O)N(c4ccc(C(F)(F)F)cc4)C(=O)N23)c1 | 4.4 | . | . | -4.2 | . | . | .
Cc1[nH]nc2c1C1(CCN(C(=O)OCc3ccccc3)CC1)C(C#N)=C(N)O2 | -5.3 | 18.6 | 24.0* | 0.1 | 0.3 | 7.4 | 3.9
Cc1cc([N+](=O)[O-])ccc1NC(=S)NC1CCCC1 | 0.4 | 0.2 | -4.5 | 22.5 | -2.7 | . | .
COCCCn1c(SCC(=O)NC2CCCC2)nnc1-c1ccncc1 | -0.5 | -5.7 | -2.4 | -6.8 | 7.2 | . | .
COc1ccc(CCC(=O)OCC(=O)c2c(N)n(CC(C)C)c(=O)n(C)c2=O)cc1 | -8.4 | -13.8 | 17.6* | -13.4 | -7.5 | 6.4 | 2.5
O=C(Nc1ccccc1-c1nc2ccccc2s1)c1ccco1 | 1.1 | . | -0.3 | -0.4 | 14.2 | . | .
O=c1c2c3c(sc2n(CCN2CCCCC2)c(=O)n1Cc1ccco1)CCCCC3 | 3.3 | 17.4 | 2.0 | 6.6 | -8.8 | . | .
O=C(Cc1cccs1)NCc1cc(Cl)cc(Cl)c1 | 15.8 | . | -4.2 | 24.3 | -1.3 | . | .
COc1ccc(C2=NN(c3ccc(C(=O)O)cc3)C(c3ccc(OC)c(OC)c3)C2)cc1 (centres undefined) | 2.2 | 11.2 | 19.4* | 3.6 | -12.8 | 46.0* | 38.4*
COc1ccc(C)cc1S(=O)(=O)Nc1ccc2c(c1)OCCO2 | -4.4 | -6.8 | 3.0 | -16.2 | 2.0 | . | .
CCOC(=O)c1ccc(COc2ccc(C(C)C)cc2)o1 | 25.0 | -23.5 | 33.5* | 54.1* | -8.7 | 71.4* | -13.5
Cc1ccc(OCc2ccc(C(=O)O)o2)cc1C | 10.4 | 0.1 | 70.5* | 44.8 | -0.3 | 71.1* | 5.2
COc1ccc(C(=O)N/N=C/c2ccc(OC)c(COc3ccccc3)c2)cc1 | -1.9 | -12.5 | 0.4 | 8.2 | -7.8 | . | .
Cc1cc(C(=O)CSc2nc3ccccc3o2)c(C)n1CC1CCCO1 (centres undefined) | -42.6 | 8.6 | 35.0* | -51.0 | 1.4 | 42.0* | 46.1*
CN(C)c1cccc(C(=O)Nc2nc3ccccc3[nH]2)c1 | 4.9 | 40.0 | 25.5* | 29.9 | -19.6 | 56.2* | 39.4*
COc1ccc2oc(C(=O)OCC(=O)/C(C#N)=C(\C)N)c(C)c2c1 | 5.8 | 3.5 | -4.1 | 0.8 | -3.7 | . | .
COc1cc2c(cc1/C=C/C(=O)O)OC(C)C2 (centres undefined) | 16.6 | 1.0 | -0.6 | 20.0 | 1.7 | . | .
COc1cc(/C=C2\C(=O)N(CCC#N)N=C2C)c(Br)cc1OC(C)C | 2.9 | -3.9 | 17.6* | 9.2 | -12.9 | 1.6 | 4.2
CC(=O)c1ccc(NC(=O)Cn2cnc(S(=O)(=O)N3CCCCC3)c2)cc1 | 5.3 | -0.3 | 1.4 | -6.1 | 12.2 | . | .
O=C(CCC(=O)Nc1ccccc1Cl)NNC(=O)Nc1cccc([N+](=O)[O-])c1 | 0.0 | 1.6 | -0.1 | -1.0 | 0.5 | . | .
Cc1cc(CN2CCCCC2)oc1C(=O)O | . | -1.1 | -2.6 | . | -2.0 | . | .
COc1ccc(C(=O)NC2CCc3ccccc32)cc1OC1CCN(C(C)=O)CC1 (centres undefined) | -5.7 | 6.1 | -4.3 | -15.9 | 10.7 | . | .
SMILES | HSF1 inh | Lipid droplet | HSP90 inh | HSF1 activator | HCV NS3 hel inh | HSP90 inh confirm | luciferase ctr
CCCc1ccc(-c2ccc(/C=C/C(=O)O)cc2)nc1 | -32.3 | 2.2 | 58.6* | -44.4 | 3.4 | 81.7* | 51.3*
CCOc1ccc(S(=O)(=O)NCCCN2CCCC2=O)cc1 | -4.7 | -16.6 | -0.9 | -20.2 | -1.8 | . | .
CCN(CC)c1ccc(C(=O)NNC(=O)CCl)cc1 | -2.5 | 23.7 | 5.6 | -1.6 | 8.0 | . | .
O=C(NCCc1ccccc1)c1ccc2nccnc2c1 | -31.3 | 9.4 | 39.8* | -24.2 | 5.8 | 52.4* | 41.0*
COc1ccc(NC(=O)c2cccc(NC3=NC4CS(=O)(=O)CC4S3)c2)cc1Cl (centres undefined) | -2.8 | -15.0 | 0.3 | -10.9 | 3.0 | . | .
COc1cc2c3c(c1OC)C1(C=CC(=O)C=C1)CC3N(C(=O)CCC(=O)O)CC2 (centres undefined) | -3.8 | 10.2 | -1.8 | -3.0 | 12.4 | . | .
Cc1ccc2oc(=O)c(/C=C(\O)c3cccs3)nc2c1 | 60.4 | -11.7 | 18.1* | 118.8* | 25.3 | 41.6* | -16.4
Cc1ccc(NC(=O)CN2C(=O)N/C(=C/c3cccn3-c3ccc(C(=O)O)cc3)C2=O)cc1 | . | 32.3 | -1.8 | . | 33.5 | . | .
CC(C)c1ccc(NCCC(=O)c2cccs2)cc1 | -9.2 | 11.7 | 28.8* | -18.8 | -0.9 | 34.8* | -8.6
O=C1CC[C@H](OCc2ccccc2)CCN1[C@H](CSc1ccccc1)Cc1ccccc1 | 11.5 | -17.3 | 26.9* | -9.4 | 5.7 | -4.6 | -14.3
CC(=O)n1c2c(c3ccccc31)OC(N)=C(C#N)C2c1ccc(C(C)C)cc1 (centres undefined) | . | . | 19.6* | . | 9.3 | 10.2 | 23.7*
O=C(O)COc1ccccc1/C=N/NC(=O)c1cc(-c2ccc(F)cc2)nc2ccccc12 | -8.5 | -5.0 | 17.0* | -24.0 | -10.8 | 25.0* | 7.8
COc1cccc(C(=O)Nc2ccccc2OC(F)(F)F)c1 | -7.9 | -2.5 | 2.6 | -26.3 | 2.5 | . | .
O=[N+]([O-])c1ccccc1-c1ccc(/C=N/n2cnnc2)o1 | 3.3 | . | -1.9 | 5.7 | 0.8 | . | .
C=CCn1c(SCC(=O)N2CCOCC2)nc2scc(-c3ccco3)c2c1=O | -4.0 | . | -0.8 | 28.9 | 15.1 | . | .
COc1ccc(-c2cc(C(=O)N3CCOCC3)no2)cc1 | -4.0 | -11.8 | 37.0* | 10.4 | 14.2 | 50.0* | 32.3*
CC(C)(O)C1Cc2cc(/C=C/C(=O)O)c(O)cc2O1 (centres undefined) | -1.0 | -4.4 | 27.5* | -10.0 | 4.9 | 5.5 | -8.2
COc1ccc(/C=N\NC(=O)c2cc(O)c(O)c(O)c2)cc1CN1CCN(c2ccc(F)cc2)CC1 | -11.6 | 0.0 | -3.5 | -3.9 | -12.3 | . | .
